# Measured values taken from ChEMBL document CHEMBL4813998, “Structural simplification of evodiamine: Discovery of novel tetrahydro-β-carboline derivatives as potent antitumor agents” (Bioorg Med Chem Lett, 2021).
# Tests used:
# HCT-116 [1] = experiment: Induction of apoptosis in human HCT116 cells at 1.5 uM after 48 hrs by annexin V-FITC/propidium iodide staining based flow cytometry (RVB = 6.77%); format: functional
# Outline: (§1)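 HCT116 cells were treated at 0.03, 0.15, 0.75 or 1.5 μM for 48 h. They were then stained with Annexin V/PI and analysed by flow cytometry, and apoptotic cells were reported as a percentage. An untreated control was run alongside.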
# HCT-116 [2] = experiment: Induction of cell cycle arrest in human HCT-116 cells assessed as accumulation at S phase at 0.03 uM after 24 hrs by propidium iodide staining based flow cytometric analysis (reference value: 39.06%); format: functional
# HCT-116 [3] = experiment: Induction of apoptosis in human HCT116 cells at 0.03 uM after 48 hrs by annexin V-FITC/propidium iodide staining based flow cytometry (RVB = 6.77%); format: functional; outline: as §1
# HCT-116 [4] = experiment: Induction of cell cycle arrest in human HCT-116 cells assessed as accumulation at G1 phase at 0.03 uM after 48 hrs by propidium iodide staining based flow cytometric analysis (reference value: 34.38%); format: functional
# HCT-116 [5] = experiment: Induction of cell cycle arrest in human HCT-116 cells assessed as accumulation at G2/M phase at 0.03 uM after 48 hrs by propidium iodide staining based flow cytometric analysis (reference value: 25.01%); format: functional
# HCT-116 [6] = experiment: Induction of cell cycle arrest in human HCT-116 cells assessed as accumulation at S phase at 0.03 uM after 48 hrs by propidium iodide staining based flow cytometric analysis (reference value: 40.6%); format: functional
# HCT-116 [7] = experiment: Induction of apoptosis in human HCT116 cells at 0.75 uM after 48 hrs by annexin V-FITC/propidium iodide staining based flow cytometry (RVB = 6.77%); format: functional; outline: as §1
# [8] = Antiproliferative activity against human HCT116 cells assessed as growth inhibition by CCK8 assay; format: functional, cell-based, Epithelial cell; details: epithelial cell
# HCT-116 [9] = experiment: Induction of cell cycle arrest in human HCT-116 cells assessed as accumulation at G2/M phase at 0.15 uM after 48 hrs by propidium iodide staining based flow cytometric analysis (reference value: 25.01%); format: functional
# HCT-116 [10] = experiment: Induction of cell cycle arrest in human HCT-116 cells assessed as accumulation at S phase at 0.15 uM after 24 hrs by propidium iodide staining based flow cytometric analysis (reference value: 39.06%); format: functional
# HCT-116 [11] = experiment: Induction of cell cycle arrest in human HCT-116 cells assessed as accumulation at G1 phase at 0.75 uM after 24 hrs by propidium iodide staining based flow cytometric analysis (reference value: 33.16%); format: functional
# HCT-116 [12] = experiment: Induction of cell cycle arrest in human HCT-116 cells assessed as accumulation at G2/M phase at 0.03 uM after 24 hrs by propidium iodide staining based flow cytometric analysis (reference value: 27.78%); format: functional
# HCT-116 [13] = experiment: Induction of cell cycle arrest in human HCT-116 cells assessed as accumulation at G2/M phase at 0.75 uM after 24 hrs by propidium iodide staining based flow cytometric analysis (reference value: 27.78%); format: functional
# HCT-116 [14] = experiment: Induction of cell cycle arrest in human HCT-116 cells assessed as accumulation at S phase at 0.75 uM after 48 hrs by propidium iodide staining based flow cytometric analysis (reference value: 40.6%); format: functional
# HCT-116 [15] = experiment: Induction of cell cycle arrest in human HCT-116 cells assessed as accumulation at G2/M phase at 0.75 uM after 48 hrs by propidium iodide staining based flow cytometric analysis (reference value: 25.01%); format: functional
# [16] = Antiproliferative activity against human MDA-MB-231 cells assessed as growth inhibition by CCK8 assay; format: functional, cell-based, Epithelial cell; details: epithelial cell
# HCT-116 [17] = experiment: Induction of cell cycle arrest in human HCT-116 cells assessed as accumulation at S phase at 0.15 uM after 48 hrs by propidium iodide staining based flow cytometric analysis (reference value: 40.6%); format: functional
# HCT-116 [18] = experiment: Induction of apoptosis in human HCT116 cells at 0.15 uM after 48 hrs by annexin V-FITC/propidium iodide staining based flow cytometry (RVB = 6.77%); format: functional; outline: as §1
# HCT-116 [19] = experiment: Induction of cell cycle arrest in human HCT-116 cells assessed as accumulation at G1 phase at 0.03 uM after 24 hrs by propidium iodide staining based flow cytometric analysis (reference value: 33.16%); format: functional
# [20] = Antiproliferative activity against human A549 cells assessed as growth inhibition by CCK8 assay; format: functional, cell-based, Epithelial cell; details: epithelial cell
# HCT-116 [21] = experiment: Induction of cell cycle arrest in human HCT-116 cells assessed as accumulation at G1 phase at 0.15 uM after 48 hrs by propidium iodide staining based flow cytometric analysis (reference value: 34.38%); format: functional
# HCT-116 [22] = experiment: Induction of cell cycle arrest in human HCT-116 cells assessed as accumulation at G2/M phase at 0.15 uM after 24 hrs by propidium iodide staining based flow cytometric analysis (reference value: 27.78%); format: functional
# HCT-116 [23] = experiment: Induction of cell cycle arrest in human HCT-116 cells assessed as accumulation at G1 phase at 0.75 uM after 48 hrs by propidium iodide staining based flow cytometric analysis (reference value: 34.38%); format: functional
# HCT-116 [24] = experiment: Induction of cell cycle arrest in human HCT-116 cells assessed as accumulation at G1 phase at 0.15 uM after 24 hrs by propidium iodide staining based flow cytometric analysis (reference value: 33.16%); format: functional
# HCT-116 [25] = experiment: Induction of cell cycle arrest in human HCT-116 cells assessed as accumulation at S phase at 0.75 uM after 24 hrs by propidium iodide staining based flow cytometric analysis (reference value: 39.06%); format: functional
smiles,measurement,setting,value
COc1ccc2[nH]c3c(c2c1)CCN(C(=O)CCc1ccccc1)C3c1ccc(Cl)c(Cl)c1 (stereo in doubt; 45),Activity,HCT-116 [1],30.98%
same,Activity,HCT-116 [2],35.43%
same,Activity,HCT-116 [3],10.11%
same,Activity,HCT-116 [4],11.27%
same,Activity,HCT-116 [5],67.92%
same,Activity,HCT-116 [6],20.81%
same,Activity,HCT-116 [7],25.43%
same,IC50,[8],160 nM
same,Activity,HCT-116 [9],93.03%
same,Activity,HCT-116 [10],19.86%
same,Activity,HCT-116 [11],1.2%
same,Activity,HCT-116 [12],32.12%
same,Activity,HCT-116 [13],88.37%
same,Activity,HCT-116 [14],4.79%
same,Activity,HCT-116 [15],93.15%
same,IC50,[16],160 nM
same,Activity,HCT-116 [17],4.78%
same,Activity,HCT-116 [18],13.46%
same,Activity,HCT-116 [19],32.45%
same,IC50,[20],760 nM
same,Activity,HCT-116 [21],2.19%
same,Activity,HCT-116 [22],78.12%
same,Activity,HCT-116 [23],2.06%
same,Activity,HCT-116 [24],2.02%
same,Activity,HCT-116 [25],10.43%
